Measurements pooled from the literature.
Protocols differ between the studies behind these lines. Values after ≈ are worked out from the molar mass of the structure shown.

SMILES	target or system	assay	test system	setting	quantity	value
COc1c2ccoc2cc2oc(=O)ccc12	HEp-2	cell growth or viability, WST-1	–	48 h	IC50	23.4 µM
O=c1c(O[C@@H]2O[C@H](CO)[C@H](O)[C@H](O)[C@H]2O)c(-c2ccc(O)c(O)c2)oc2cc(O)cc(O)c12	–	DPPH scavenging, absorbance	–	30 min	IC50	142 µM
CC(Cc1ccc(O)cc1)NCC(O)c1cc(O)cc(O)c1 (stereo not drawn)	THP-1	TNF-α release, inhibitor	–	17 h, LPS-stimulated	IC50	0.12 µM
CO/N=C1\CN(c2nc3c(cc2F)c(=O)c(C(=O)O)cn3C2CC2)CC1CN (stereo not drawn)	Haemophilus influenzae	microbial growth	–	–	MIC	2 µg/mL (≈ 5.14 µM)
O=c1[nH]cnc2c1nnn2-c1cccc(Cl)c1	Chikungunya virus	viral replication, luciferase	BHK-21	16 h	IC50	> 100 µM
O=C(O)c1cn(C2CC2)c2cc(N3CCNCC3)c(F)cc2c1=O	Haemophilus influenzae	microbial growth	–	–	MIC	> 4 µg/mL
O=C(Nc1ncc([N+](=O)[O-])s1)c1cccnc1	Chikungunya virus	viral replication, luciferase	BHK-21	16 h	IC50	> 100 µM
COc1ccc(O)c(C(C)(C)C)c1	–	DPPH scavenging, absorbance	–	–	IC50	10.1 µg/mL
Cc1ccc(C2CC2C(=O)NC(C(N)=O)c2ccccc2)cc1C (stereo not drawn)	Chikungunya virus	viral replication, luciferase	BHK-21	16 h	IC50	> 100 µM
O=C1O[C@H]([C@@H](O)CO)C(O)=C1O	–	DPPH scavenging	–	–	IC50	10.2 µM
O=C(Nc1ccc(O)cc1)c1ccccc1O	Chikungunya virus	viral replication, luciferase	BHK-21	16 h	IC50	> 100 µM
CCCCCCCCCOc1ccc2[nH]cc(CCN)c2c1	FaDu	cell growth or viability	–	72 h	IC50	7.3 µM
